Assay results as given in ChEMBL document CHEMBL3259621, “Novel merosesquiterpene exerts a potent antitumor activity against breast cancer cells in vitro and in vivo” (Eur J Med Chem, 2014).

Assays:
MCF7 = test: Cytotoxicity against human MCF7 cells after 3 days by SRB assay; type: functional, cell-based; conditions: MCF7, 72 h
How it was run: (§1)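 Cells seeded in quadruplicate at 5 × 10³ cells/cm². Compound added at 24 h over increasing concentrations for 3 days. Cells fixed with cold 10% TCA, stained with 0.4% sulforhodamine B in 1% acetic acid, dye solubilized in 10 mM Tris pH 10.5, OD read at 492 nm. IC50 taken by linear interpolation of the semi-log dose-response curve. DMSO below 0.1% final.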

A549 = test: Cytotoxicity against human A549 cells after 3 days by SRB assay; type: functional, cell-based; conditions: A549, 72 h; how it was run: as §1
T84 = test: Cytotoxicity against human T84 cells after 3 days by SRB assay; type: functional, cell-based; conditions: T84, 72 h; how it was run: as §1
RKO = test: Cytotoxicity against human RKO cells after 3 days by SRB assay; type: functional, cell-based; conditions: 72 h
How it was run: (§2)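 Cells seeded at 5 × 10³ cells/cm² in quadruplicate and, after 24 h, treated with increasing concentrations for 3 days. Compounds diluted from DMSO stock, final DMSO <0.1% v/v. Cells were fixed with cold 10% TCA, stained with 0.4% sulforhodamine B in 1% acetic acid, and dye solubilised in 10 mM Tris-base pH 10.5. OD read at 492 nm. IC50 obtained by linear interpolation on a semi-log dose-response curve.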

[1] = Cytotoxicity against human CCD-18Co cells after 3 days by SRB assay; type: cell-based; conditions: 72 h; how it was run: as §2
HT-29 = test: Cytotoxicity against human HT-29 cells after 3 days by SRB assay; type: functional, cell-based; conditions: HT-29, 72 h; how it was run: as §2
T47D = test: Cytotoxicity against human T47D cells after 3 days by SRB assay; type: functional, cell-based; conditions: 72 h; how it was run: as §2
[2] = Therapeutic index, ratio of IC50 for human MCF10A cells to IC50 for mouse E0771 cells; type: cell-based, MCF-10A; conditions: MCF10A cells versus E0771 cells, read-out: Ratio IC50
[3] = Therapeutic index, ratio of IC50 for human CCD-18Co cells to IC50 for human SW480 cells; type: cell-based; conditions: CCD-18Co cells versus SW480 cells, read-out: Ratio IC50
[4] = Cytotoxicity against human MCF10A cells after 3 days by SRB assay; type: cell-based; conditions: MCF-10A, 72 h; how it was run: as §2
SW480 = test: Cytotoxicity against human SW480 cells after 3 days by SRB assay; type: functional, cell-based; conditions: SW480, 72 h; how it was run: as §2
[5] = Therapeutic index, ratio of IC50 for human CCD-18Co cells to IC50 for human T84 cells; type: cell-based, T84; CCD-18Co; conditions: CCD-18Co cells versus T84 cells, read-out: Ratio IC50
[6] = Therapeutic index, ratio of IC50 for human MCF10A cells to IC50 for human MDA-MB-231 cells; type: cell-based, MCF-10A; conditions: MCF10A cells versus MDA-MB-231 cells, read-out: Ratio IC50
[7] = Cytotoxicity against mouse E0771 cells after 3 days by SRB assay; type: functional, cell-based; conditions: E0771, 72 h; how it was run: as §2
[8] = Therapeutic index, ratio of IC50 for human MCF10A cells to IC50 for human T47D cells; type: cell-based, MCF-10A; conditions: MCF10A cells versus T47D cells, read-out: Ratio IC50
[9] = Therapeutic index, ratio of IC50 for human CCD-18Co cells to IC50 for human RKO cells; type: cell-based; conditions: CCD-18Co cells versus RKO cells, read-out: Ratio IC50
[10] = Therapeutic index, ratio of IC50 for human MCF10A cells to IC50 for human MCF7 cells; type: cell-based, MCF-10A; conditions: MCF10A cells versus MCF7 cells, read-out: Ratio IC50
MDA-MB-231 = test: Cytotoxicity against human MDA-MB-231 cells after 3 days by SRB assay; type: functional, cell-based; conditions: MDA-MB-231, 72 h; how it was run: as §2
[11] = Therapeutic index, ratio of IC50 for human CCD-18Co cells to IC50 for human HT-29 cells; type: cell-based; conditions: CCD-18Co cells versus HT-29 cells, read-out: Ratio IC50

C=C1CC[C@@H]2[C@](C)(CCC[C@]2(C)C(=O)OC)[C@H]1Cc1c(C)cccc1C#N
IC50 (MCF7): 39.6 µM
IC50 (A549): 20.2 µM
IC50 (T84): 23.7 µM

C=C1CC[C@@H]2[C@](C)(CCC[C@]2(C)C(=O)OC)[C@H]1Cc1c(C)ccc(C(=O)OC)c1O
IC50 (MCF7): 45.1 µM
IC50 (A549): 27 µM
IC50 (T84): 40 µM

C=C1CC[C@@H]2[C@](C)(CCC[C@]2(C)C(=O)OC)[C@H]1Cc1c(C)ccc2c1C(=O)C(OC)=CC2=O
IC50 (MCF7): 16 µM
IC50 (A549): 17.5 µM
IC50 (T84): 16.7 µM

O=c1[nH]cc(F)c(=O)[nH]1 [FLUOROURACIL]
IC50 (RKO): 4.39 µM
IC50 [1]: 9.26 µM
IC50 (HT-29): 2.58 µM
IC50 (T47D): 10.6 µM
selectivity ratio [2]: 28.8
IC50 (MCF7): 2.86 µM
selectivity ratio [3]: 2.51
IC50 [4]: 8.06 µM
IC50 (SW480): 3.69 µM
selectivity ratio [5]: 2.76
selectivity ratio [6]: 0.44
IC50 [7]: 0.28 µM
selectivity ratio [8]: 0.76
selectivity ratio [9]: 2.11
selectivity ratio [10]: 2.82
IC50 (MDA-MB-231): 18.1 µM
selectivity ratio [11]: 3.6

C=C1CC[C@@H]2[C@](C)(CCC[C@]2(C)C(=O)OC)[C@H]1Cc1c(C)cccc1C(=O)OC
IC50 (MCF7): 40.4 µM
IC50 (A549): 28.1 µM
IC50 (T84): 29 µM

C=C1CC[C@@H]2[C@](C)(CCC[C@]2(C)C(=O)OC)[C@H]1Cc1c(C)ccc(C(=O)OC)c1C(=O)OC
IC50 (MCF7): 33 µM
IC50 (A549): 19.9 µM
IC50 (T84): 25 µM

C=C1CC[C@@H]2[C@](C)(CCC[C@]2(C)C(=O)OC)[C@H]1Cc1c(C)ccc2c1C(=O)C(O)=CC2=O
IC50 (MCF7): 38.4 µM
IC50 (A549): 41.2 µM
IC50 (T84): 30 µM
